{"source": "ChEMBL document CHEMBL1938297", "about": "“Synthesis, radiofluorination and pharmacological evaluation of a fluoromethyl spirocyclic PET tracer for central σ1 receptors and comparison with fluoroalkyl homologs” (Bioorg Med Chem, 2012)", "key": {"Mus musculus [1]": {"tested_on": "Mus musculus", "assay": "Biodistribution in CD1 mouse fat at 300 kBq, iv after 60 mins by gamma counting", "assay_type": "ADME, organism-based, Adipose tissue", "conditions": "in vivo, 1 h", "method_in_brief": "(§1)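 Female CD-1 mice received [18F]1 (300 kBq) i.v.; 3–6 animals per time point anesthetized at 5, 30, 60 or 120 min p.i., blood and urine collected, animals euthanized by cervical dislocation, organs dissected and weighed. Radioactivity counted in a calibrated gamma counter; % ID/g = tissue counts / initial dose counts / tissue weight; means with SD.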"}, "Pancreas": {"tested_on": "Pancreas", "assay": "Biodistribution in CD1 mouse pancreas at 300 kBq, iv after 120 mins by gamma counting", "assay_type": "ADME, organism-based", "conditions": "in vivo, 2 h", "method_in_brief": "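Female CD-1 mice received the 18F tracer iv at 300 kBq in 0.9% NaCl containing 5% ethanol; 3–6 animals per time point (5, 30, 60, 120 min p.i.). Animals anaesthetized, blood and urine collected, killed by cervical luxation, organs dissected and weighed, counted in calibrated gamma counter. %ID/g = tissue counts / initial dose counts / tissue weight; mean with SD.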"}, "Cerebellum": {"tested_on": "Cerebellum", "assay": "Biodistribution in CD1 mouse cerebellum at 300 kBq, iv after 5 mins by gamma counting", "assay_type": "ADME, organism-based", "conditions": "in vivo", "method_in_brief": "as §1"}, "Mus musculus [2]": {"tested_on": "Mus musculus", "assay": "Biodistribution in CD1 mouse thymus at 300 kBq, iv after 60 mins by gamma counting", "assay_type": "ADME, organism-based", "conditions": "in vivo, 1 h", "method_in_brief": "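Female CD-1 mice received 300 kBq of the radiotracer i.v.; 3–6 animals per time point were anaesthetised at 5, 30, 60 or 120 min p.i. Blood and urine were collected, animals were killed by cervical dislocation, and organs were dissected and weighed. Activity was counted in a calibrated gamma counter and expressed as % injected dose per g wet tissue, mean with SD.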"}}, "data": [{"compound": "[18F]CC1OC2(CCN(Cc3ccccc3)CC2)c2ccccc21", "note": "(centres undefined)", "values": [{"measurement": "Drug uptake", "setting": "Mus musculus [1]", "result": 2.02, "unit": "% ID/g"}, {"measurement": "Drug uptake", "setting": "Pancreas", "result": 11.99, "unit": "% ID/g"}, {"measurement": "Drug uptake", "setting": "Cerebellum", "result": 8.2, "unit": "% ID/g"}, {"measurement": "Drug uptake", "setting": "Mus musculus [2]", "result": 2.5, "unit": "% ID/g"}]}]}
